What was measured:
[1] = target: Prostaglandin E2 receptor EP4 subtype (Mus musculus, UniProt P32240); assay: Displacement of [3H]PGE2 from mouse EP4 receptor expressed in CHO cells after 60 mins by scintillation counting; assay type: cell-based
[2] = target: Prostaglandin E2 receptor EP4 subtype (Rattus norvegicus, UniProt P43114); assay: Agonist activity at rat EP4 receptor expressed in CHO cells assessed as cAMP production after 10 mins by radioimmunoassay; assay type: functional, cell-based
[3] = target: T1, Prostaglandin E2 receptor EP1 subtype (Mus musculus, UniProt P35375); assay: Displacement of [3H]PGE2 from mouse EP1 receptor expressed in CHO cells after 20 mins by scintillation counting; assay type: cell-based
T1 sequence (P35375 whole entry): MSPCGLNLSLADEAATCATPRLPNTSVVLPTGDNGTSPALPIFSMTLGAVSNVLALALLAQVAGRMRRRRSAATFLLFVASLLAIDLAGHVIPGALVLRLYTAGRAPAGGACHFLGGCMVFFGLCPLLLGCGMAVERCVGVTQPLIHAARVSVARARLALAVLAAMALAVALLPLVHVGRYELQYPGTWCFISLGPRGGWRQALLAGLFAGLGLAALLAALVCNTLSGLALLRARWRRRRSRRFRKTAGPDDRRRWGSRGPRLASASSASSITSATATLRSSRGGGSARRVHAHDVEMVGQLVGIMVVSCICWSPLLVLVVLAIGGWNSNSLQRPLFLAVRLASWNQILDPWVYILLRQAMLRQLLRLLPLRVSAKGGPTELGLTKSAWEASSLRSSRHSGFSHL

[4] = target: T2, Prostaglandin E2 receptor EP3 subtype (Mus musculus, UniProt P30557); assay: Displacement of [3H]PGE2 from mouse EP3 receptor expressed in CHO cells after 60 mins by scintillation counting; assay type: cell-based
T2 sequence (P30557 whole entry): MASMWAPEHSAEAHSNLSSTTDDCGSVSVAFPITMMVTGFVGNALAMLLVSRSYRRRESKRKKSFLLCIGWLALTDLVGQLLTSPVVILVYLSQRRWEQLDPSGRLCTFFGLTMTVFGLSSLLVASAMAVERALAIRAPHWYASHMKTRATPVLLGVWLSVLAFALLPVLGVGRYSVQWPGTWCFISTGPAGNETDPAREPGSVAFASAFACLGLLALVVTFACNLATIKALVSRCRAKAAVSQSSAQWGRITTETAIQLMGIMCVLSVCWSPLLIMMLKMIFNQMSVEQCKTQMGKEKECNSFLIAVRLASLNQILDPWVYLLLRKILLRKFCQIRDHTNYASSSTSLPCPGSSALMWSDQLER

[5] = target: Prostaglandin E2 receptor EP2 subtype (Mus musculus, UniProt Q62053); assay: Displacement of [3H]PGE2 from mouse EP2 receptor expressed in CHO cells after 60 mins by scintillation counting; assay type: cell-based
[6] = target: Prostaglandin E2 receptor EP2 subtype (Rattus norvegicus, UniProt Q62928); assay: Agonist activity at rat EP2 receptor expressed in CHO cells assessed as cAMP production after 10 mins by radioimmunoassay; assay type: functional, cell-based
Method in brief: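 CHO cells expressing rat EP2 receptor, seeded 1 × 10^5 cells/well and grown 2 days; washed, incubated 10 min at 37 °C in MEM with 2 µM diclofenac, then preincubated 10 min in assay medium with 1% BSA. Compound added, 10 min at 37 °C, stopped with ice-cold 10% trichloroacetic acid; cAMP measured by radioimmunoassay.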

[7] = Drug release from PLGA microsphere assessed as compound remaining in microsphere at 100 ug/ml after 21 days; assay type: physicochemical; settings: 504 h
[8] = Drug release from PLGA microsphere assessed as compound remaining in microsphere at 100 ug/ml after 14 days; assay type: physicochemical; settings: 336 h
Rattus norvegicus [9] = assay: Induction of bone fracture healing in CrJ:CD(SD)IGS rat assessed as breaking strength of fractured fibulae at 30 ug/kg administered tropically as PLGA microsphere formulation measured after 17 days relative to control; assay type: functional
Method in brief: (§1)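 Male Sprague–Dawley rats, 8 weeks old. Under sodium pentobarbital (30–50 mg/kg) the left fibula midshaft was exposed and cut. Compound in PLGA microspheres injected topically at the fracture. At 17 days fibulae removed for three-point destructive bending; breaking strength expressed as % of the mean of nonfractured fibulae from intact rats, with vehicle-treated fractured controls.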

Rattus norvegicus [10] = assay: Induction of bone fracture healing in CrJ:CD(SD)IGS rat assessed as breaking strength of fractured fibulae at 10 ug/kg administered tropically as PLGA microsphere formulation measured after 17 days relative to control; assay type: functional; method in brief: as §1
Rattus norvegicus [11] = assay: Induction of bone fracture healing in CrJ:CD(SD)IGS rat assessed as breaking strength of fractured fibulae administered tropically as PLGA microsphere formulation measured after 17 days relative to control; assay type: functional, organism-based; method in brief: as §1
Rattus norvegicus [12] = assay: Induction of bone fracture healing in CrJ:CD(SD)IGS rat assessed as breaking strength of fractured fibulae at 3 ug/kg administered tropically as PLGA microsphere formulation measured after 17 days relative to control; assay type: functional; method in brief: as §1
Rattus norvegicus [13] = assay: Induction of bone fracture healing in CrJ:CD(SD)IGS rat assessed as breaking strength of fractured fibulae at 300 ug/kg administered tropically as PLGA microsphere formulation measured after 17 days relative to control; assay type: functional; method in brief: as §1
[14] = Drug release from PLGA microsphere assessed as compound remaining in microsphere at 100 ug/ml after 7 days; assay type: physicochemical; settings: 168 h
Rattus norvegicus [15] = assay: Induction of bone fracture healing in CrJ:CD(SD)IGS rat assessed as breaking strength of fractured fibulae at 100 ug/kg administered tropically as PLGA microsphere formulation measured after 17 days relative to control; assay type: functional; method in brief: as §1
[16] = Drug release from PLGA microsphere assessed as compound remaining in microsphere at 100 ug/ml after 28 days; assay type: physicochemical; settings: 672 h
Rattus norvegicus [17] = assay: Induction of bone fracture healing in CrJ:CD(SD)IGS rat assessed as breaking strength of fractured fibulae at 1 ug/kg administered tropically as PLGA microsphere formulation measured after 17 days relative to control; assay type: functional; method in brief: as §1

Chain of Prostaglandin E2 receptor EP4 subtype (Mus musculus, UniProt P32240) (P32240 whole entry): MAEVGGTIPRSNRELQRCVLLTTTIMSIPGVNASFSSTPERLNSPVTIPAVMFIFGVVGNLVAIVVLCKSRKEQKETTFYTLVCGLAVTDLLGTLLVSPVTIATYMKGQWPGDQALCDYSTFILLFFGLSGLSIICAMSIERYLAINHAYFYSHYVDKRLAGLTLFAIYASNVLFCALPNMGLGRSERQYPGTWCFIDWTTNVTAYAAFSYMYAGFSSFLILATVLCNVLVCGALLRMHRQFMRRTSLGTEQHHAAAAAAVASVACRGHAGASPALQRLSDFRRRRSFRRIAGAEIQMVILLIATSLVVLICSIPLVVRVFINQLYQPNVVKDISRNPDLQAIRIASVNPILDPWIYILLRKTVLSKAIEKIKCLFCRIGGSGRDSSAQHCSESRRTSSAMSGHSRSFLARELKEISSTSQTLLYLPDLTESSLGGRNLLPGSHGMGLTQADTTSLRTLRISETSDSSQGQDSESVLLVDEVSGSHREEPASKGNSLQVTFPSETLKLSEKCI
Chain of Prostaglandin E2 receptor EP4 subtype (Rattus norvegicus, UniProt P43114) (P43114 whole entry): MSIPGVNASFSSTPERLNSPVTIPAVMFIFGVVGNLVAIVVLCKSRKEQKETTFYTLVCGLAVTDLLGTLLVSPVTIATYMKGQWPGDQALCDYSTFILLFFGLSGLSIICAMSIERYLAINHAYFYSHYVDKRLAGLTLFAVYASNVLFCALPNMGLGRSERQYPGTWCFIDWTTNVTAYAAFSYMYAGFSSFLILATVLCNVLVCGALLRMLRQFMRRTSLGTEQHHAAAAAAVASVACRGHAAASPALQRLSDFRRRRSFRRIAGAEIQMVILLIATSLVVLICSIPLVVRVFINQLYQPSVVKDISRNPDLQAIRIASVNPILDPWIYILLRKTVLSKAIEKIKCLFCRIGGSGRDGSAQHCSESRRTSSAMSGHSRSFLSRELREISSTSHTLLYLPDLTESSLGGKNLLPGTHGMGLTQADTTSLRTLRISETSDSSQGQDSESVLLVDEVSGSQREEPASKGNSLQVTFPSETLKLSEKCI
Chain of Prostaglandin E2 receptor EP2 subtype (Rattus norvegicus, UniProt Q62928) (Q62928 whole entry): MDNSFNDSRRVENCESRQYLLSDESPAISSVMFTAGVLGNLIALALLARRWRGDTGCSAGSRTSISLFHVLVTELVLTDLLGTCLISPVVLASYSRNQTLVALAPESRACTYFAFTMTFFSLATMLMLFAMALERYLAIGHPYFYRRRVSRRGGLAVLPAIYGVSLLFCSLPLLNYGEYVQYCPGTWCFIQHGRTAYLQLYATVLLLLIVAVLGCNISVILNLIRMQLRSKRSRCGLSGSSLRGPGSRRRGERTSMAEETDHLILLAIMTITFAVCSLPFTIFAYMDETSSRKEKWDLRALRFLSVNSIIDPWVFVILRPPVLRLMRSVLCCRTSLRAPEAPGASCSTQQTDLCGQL
Chain of Prostaglandin E2 receptor EP2 subtype (Mus musculus, UniProt Q62053) (Q62053 whole entry): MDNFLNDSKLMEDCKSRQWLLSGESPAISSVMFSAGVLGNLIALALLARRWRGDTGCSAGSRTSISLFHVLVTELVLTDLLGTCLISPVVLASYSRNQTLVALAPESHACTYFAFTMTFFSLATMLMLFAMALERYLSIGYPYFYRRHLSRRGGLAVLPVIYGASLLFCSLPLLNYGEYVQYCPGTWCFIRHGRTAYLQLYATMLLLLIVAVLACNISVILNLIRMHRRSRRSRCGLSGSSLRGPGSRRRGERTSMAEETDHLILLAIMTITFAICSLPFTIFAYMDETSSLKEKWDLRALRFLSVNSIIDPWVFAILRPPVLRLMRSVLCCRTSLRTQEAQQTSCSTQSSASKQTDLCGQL

Row | SMILES | Ki [1] [nM] | EC50 [2] [nM] | Ki [3] [nM] | Ki [4] [nM] | Ki [5] [nM] | EC50 [6] [nM] | Activity [7] [%] | Activity [8] [%] | Activity (Rattus norvegicus [9]) [%] | Activity (Rattus norvegicus [10]) [%] | Activity (Rattus norvegicus [11]) | Activity (Rattus norvegicus [12]) [%] | Activity (Rattus norvegicus [13]) [%] | Activity [14] [%] | Activity (Rattus norvegicus [15]) [%] | Activity [16] [%] | Activity (Rattus norvegicus [17]) [%]
1 | O=C(O)CCCSCCN1C(=O)CC[C@@H]1/C=C/[C@@H](O)Cc1cccc(-c2ccccc2)c1 | 1.1 | 52 | > 10000 | > 10000 | > 10000 | – | – | – | – | – | – | – | – | – | – | – | –
2 | O=C(O)CCCSCCN1C(=O)CC[C@@H]1/C=C/[C@@H](O)Cc1cccc(-c2ccccn2)c1 | 4.8 | 86 | > 10000 | > 10000 | 6100 | – | – | – | – | – | – | – | – | – | – | – | –
3 | Cc1cc(C)c2oc(-c3cccc(C[C@H](O)/C=C/[C@H]4CCC(=O)N4CCSc4nc(C(=O)O)cs4)c3)nc2c1 | 0.15 | 7.7 | 3200 | > 10000 | 24 | > 10000 | – | – | – | – | – | – | – | – | – | – | –
4 | O=C(O)CCCSCCN1C(=O)CC[C@@H]1/C=C/[C@@H](O)Cc1cccc(-c2nc3ccccc3s2)c1 | 0.36 | 3.2 | > 10000 | > 10000 | 720 | – | – | – | – | – | – | – | – | – | – | – | –
5 | O=C(O)CCCSCCN1C(=O)CC[C@@H]1/C=C/[C@@H](O)Cc1cccc(-c2ccc3[nH]ccc3c2)c1 | 0.28 | 85 | > 10000 | > 10000 | 3500 | – | – | – | – | – | – | – | – | – | – | – | –
6 | O=C(O)c1csc(SCCN2C(=O)CC[C@@H]2/C=C/[C@@H](O)Cc2cccc(-c3nc4cc(Cl)ccc4s3)c2)n1 | 0.25 | 9.7 | 680 | > 10000 | 22 | > 10000 | – | – | – | – | – | – | – | – | – | – | –
7 | O=C(O)c1csc(SCCN2C(=O)CC[C@@H]2/C=C/[C@@H](O)Cc2cccc(-c3nc4ccccc4o3)c2)n1 | 0.12 | 2.2 | > 10000 | > 10000 | 28 | 1600 | – | – | – | – | – | – | – | – | – | – | –
8 | O=C(O)CCCSCCN1C(=O)CC[C@@H]1/C=C/[C@@H](O)Cc1cccc(OCc2ccccn2)c1 | 0.89 | 0.61 | > 10000 | > 10000 | > 10000 | – | – | – | – | – | – | – | – | – | – | – | –
9 | O=C(O)CCCSCCN1C(=O)CC[C@@H]1/C=C/[C@@H](O)Cc1cccc(-c2ccc3ccccc3c2)c1 | 0.6 | 96 | > 10000 | > 10000 | 2100 | – | – | – | – | – | – | – | – | – | – | – | –
10 | Cc1ccc(-c2cccc(C[C@H](O)/C=C/[C@H]3CCC(=O)N3CCSc3nc(C(=O)O)cs3)c2)cc1C | 0.35 | 21 | 2500 | > 10000 | 1.5 | 1400 | – | – | – | – | – | – | – | – | – | – | –
11 | COc1ccc(-c2cccc(C[C@H](O)/C=C/[C@H]3CCC(=O)N3CCSc3nc(C(=O)O)cs3)c2)cc1 | 1.7 | 15 | 5400 | > 10000 | 9.2 | 4600 | – | – | – | – | – | – | – | – | – | – | –
12 | O=C(O)CCCSCCN1C(=O)CC[C@@H]1/C=C/[C@@H](O)Cc1cccc(-c2nc3ccccc3o2)c1 | 0.2 | 13 | 5000 | > 10000 | 1700 | – | – | – | – | – | – | – | – | – | – | – | –
13 | Cc1ccc2nc(-c3cccc(C[C@H](O)/C=C/[C@H]4CCC(=O)N4CCSc4nc(C(=O)O)cs4)c3)oc2c1 | 0.16 | 1.6 | 200 | > 10000 | 56 | 3200 | 86.6 | 95 | 71.6 | 87.1 | Dose-dependent effect | 84.4 | 167.4 | 100 | 124.6 | 87.6 | –
14 | Cc1ccc(-c2cccc(C[C@H](O)/C=C/[C@H]3CCC(=O)N3CCSc3nc(C(=O)O)cs3)c2)c(C)c1 | 3.5 | 160 | 2400 | > 10000 | 23 | > 10000 | – | – | – | – | – | – | – | – | – | – | –
15 | O=C(O)CCCSCCN1C(=O)CC[C@@H]1/C=C/[C@@H](O)Cc1cccc(OCc2ccncc2)c1 | 28 | 46 | > 10000 | > 10000 | > 10000 | – | – | – | – | – | – | – | – | – | – | – | –
16 | Cc1cccc2oc(-c3cccc(C[C@H](O)/C=C/[C@H]4CCC(=O)N4CCSc4nc(C(=O)O)cs4)c3)nc12 | 0.21 | 28 | 7700 | > 10000 | 22 | 8500 | – | – | – | – | – | – | – | – | – | – | –
17 | O=C(O)CCCSCCN1C(=O)CC[C@@H]1/C=C/[C@@H](O)Cc1cccc(N2Cc3ccccc3C2)c1 | 4.4 | 28 | 7100 | > 10000 | > 10000 | – | – | – | – | – | – | – | – | – | – | – | –
18 | O=C(O)c1csc(SCCN2C(=O)CC[C@@H]2/C=C/[C@@H](O)Cc2cccc(-c3nc4ccccc4s3)c2)n1 | 0.19 | 13 | 8000 | > 10000 | 15 | 2700 | – | – | – | – | – | – | – | – | – | – | –
19 | Cc1cccc(C[C@H](O)/C=C/[C@H]2CCC(=O)N2CCSCCCC(=O)O)c1 | – | 5.7 | – | – | – | – | – | – | – | – | – | – | – | – | – | – | –
20 | O=C(O)CCCSCCN1C(=O)CC[C@@H]1/C=C/[C@@H](O)Cc1cccc(OCc2cccnc2)c1 | 4.7 | 19 | > 10000 | > 10000 | > 10000 | – | – | – | – | – | – | – | – | – | – | – | –
21 | Cc1ccc(-c2cccc(C[C@H](O)/C=C/[C@H]3CCC(=O)N3CCSc3nc(C(=O)O)cs3)c2)cc1 | 0.43 | 15 | 6100 | > 10000 | 2 | 380 | – | – | – | – | – | – | – | – | – | – | –
22 | O=C(O)c1csc(SCCN2C(=O)CC[C@@H]2/C=C/[C@@H](O)Cc2cccc(-c3nc4cc(Cl)ccc4o3)c2)n1 | 0.2 | 4.9 | 650 | > 10000 | 67 | > 10000 | – | – | – | – | – | – | – | – | – | – | –
23 | O=C(O)c1csc(SCCN2C(=O)CC[C@@H]2/C=C/[C@@H](O)Cc2cccc(-c3cc4ccccc4o3)c2)n1 | 0.12 | 5.3 | 2700 | 1700 | 2.1 | 1500 | 80.1 | 88.6 | 116.6 | 104.2 | Dose-dependent effect | 83.3 | – | 95.7 | – | 60.8 | 76.1
